# A selection: hits, their analogues and other compounds. The true share with any hit is near 2.9%.
# TCR-CD3 inh – human TCR-CD3 binding inhibition; TAMRA-labeled TCR probe fluorescence, biochemical; inhibition, % at 9.4 µM; 0.37% of 360,000 active; AID 651800; in the data active = inhibition above about 19%;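 also: recombinant mutant TCR 2C K166C tagged with TAMRA read by polarization; 0% = receptor in buffer alone and 100% = receptor with positive control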
# ATG4B inhibitor – inhibitors of human ATG4B cysteine protease; Q9Y4P1; ATG4B cleavage of LC3-PLA2, NBD-HPC fluorescence, 1 h; inhibition, % at 8.33 µM; 0.51% of 340,000 active; AID 504462; in the data active = inhibition above about 40%
# SIAE inh – human SIAE inhibition, primary screen | Q9HAT2 | 0.69% of 370,000 active | AID 1053197 | inhibition, % at 9.66 µM | SIAE FP-Rh probe binding, fluorescence polarization;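 active = inhibition above a cutoff: mean of compounds within the control limits plus 3 SD of those, cut at about 17% in these data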;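 also: 0% = plate median of compound wells and 100% = probe without SIAE protein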
# Target sequence (Q9HAT2 whole entry, looked up): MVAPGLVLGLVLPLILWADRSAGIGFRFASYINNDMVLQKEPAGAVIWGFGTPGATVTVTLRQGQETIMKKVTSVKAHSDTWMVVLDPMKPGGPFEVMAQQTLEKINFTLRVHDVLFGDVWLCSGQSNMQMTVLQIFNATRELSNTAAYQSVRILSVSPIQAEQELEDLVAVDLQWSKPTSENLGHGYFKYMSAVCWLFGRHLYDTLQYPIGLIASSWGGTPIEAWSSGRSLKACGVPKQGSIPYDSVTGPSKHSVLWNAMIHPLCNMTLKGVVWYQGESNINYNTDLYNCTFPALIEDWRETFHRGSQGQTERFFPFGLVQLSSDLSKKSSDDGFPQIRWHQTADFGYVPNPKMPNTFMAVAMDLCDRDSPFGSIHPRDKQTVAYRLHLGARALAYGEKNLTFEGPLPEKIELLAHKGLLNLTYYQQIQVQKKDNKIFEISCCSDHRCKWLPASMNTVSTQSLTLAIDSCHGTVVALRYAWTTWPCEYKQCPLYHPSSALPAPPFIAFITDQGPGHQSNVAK
# PRMT1 FP inh – blocks human protein arginine methyltransferase 1; Q99873; recombinant PRMT1, activity-based probe fluorescence polarization; inhibition, % at 2.79 µM; 1.3% of 370,000 active; AID 652257;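 active = inhibition above about 21% made by adding two undisclosed values, limit read from the data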
# mABHD4 FP – inhibits mouse alpha/beta hydrolase domain 4. Q8VD66. purified mABHD4, FP-Rh probe fluorescence polarization. inhibition, % at 8.92 µM. 0.54% of 370,000 active. AID 720543;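 active = inhibition exceeding the mean over every tested compound plus 3 SD, cut at about 30% in these data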;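 also: 0% = plate median of compound wells and 100% = S159A mutant with DMSO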
#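 Test system: mABHD4 protein; Read-out basis: % inhibition; Incubation: 45 min + 60 min at 25 °C; Repeats: single replicate; Technique: fluorescence polarization with parallel and perpendicular emission, 525/598 nm; Compound: 8.92 µM, single dose; Benchmarks: full inhibition S159A mutant plus DMSO, zero as sample-well median.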
# HTRA1 inh – HTRA1 (human) protease inhibition; AID 504803; 0.5% of 340,000 active; recombinant HTRA1, FP-rhodamine activity-based probe, fluorescence polarization; inhibition, % at 5.96 µM; in the data active = inhibition above about 36%;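 also: 0% = enzyme with DMSO and 100% = wells lacking enzyme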
# SIAE confirm – human SIAE inhibition, confirmation; shares compounds with SIAE inh; 13% of 2,300 active; SIAE FP-Rh activity-based probe, fluorescence polarization; inhibition, % at 9.66 µM;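 active = mean inhibition of the replicates above the hit cutoff set in the primary screen, cut at about 17% in these data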;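 also: 0% = SIAE with DMSO and probe and 100% = probe without SIAE; inhibitors lower polarization as more probe stays unbound to SIAE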
# Numbers without * were called inactive; / = no result given.
SMILES,TCR-CD3 inh,ATG4B inhibitor,SIAE inh,PRMT1 FP inh,mABHD4 FP,HTRA1 inh,SIAE confirm
NC(=NCc1ccccc1)NC(=O)OCc1ccccc1,/,/,0,0,-2,/,/
C[C@H]1C2CC(OC(=O)NCCCc3ccccc3)C(C2)[C@H]2CCCCN21 (some centres not stated),/,/,-1,3,4,/,/
COc1ccc(N(C(=O)c2ccco2)C(C(=O)NC2CCCC2)c2ccc(N(C)C)cc2)cc1OC (configuration not stated),0,-13,26*,-4,1,2,4
CC(=O)c1ccc(S(=O)(=O)NCC2CCN(C(=O)C(=O)c3cc4ccccc4o3)CC2)cc1,-9,/,-3,12,-6,/,/
COC(=O)[C@]12C[C@H](CC(=O)N3CCOCC3)C(=O)N(CCc3ccc(OC)c(OC)c3)C1=C[C@H](COCc1ccccc1)O[C@@H]2C,/,/,2,-1,-2,/,/
CC1=CCC(C(=O)O)C(C(=O)NC2CCCCC2)C1 (configuration not stated),3,-2,22*,4,4,8,2
Cc1ccc(C(=O)OCC(=O)NC2CCCCCC2)c(C)c1,5,13,122*,-1,4,-8,-2
CCN(CC)Cc1c(O)ccc2c1O/C(=C\C=C\c1ccccc1)C2=O,8,-9,-5,19,3,0,/
Cc1nc(NN)c2c3c(sc2n1)COC(C)(C)C3,-3,8,27*,1,4,2,3
CCc1cccc2c(N=O)c(O)[nH]c12,2,7,21*,1,-2,13,15
Cn1nccc1C(=O)Nc1ccc(S(=O)(=O)N2CCCC2)cc1,-2,1,18*,-1,8,5,6
CCOC(=O)[C@]12CCCCC/C=C\1N(Cc1ccc(OC)cc1)C(=O)[C@H]2CC(=O)N1CCSCC1,/,/,1,0,-6,/,/
Oc1ccc(Cl)cc1/C=N/c1nccs1,-1,7,4,1,0,2,/
CCN(CC)c1ccc(/C=N/NC(=O)c2nnn(-c3nonc3N)c2C(C)C)c(O)c1,-5,6,17*,10,18,35,5
CNc1nnc(CSc2nc(C)cc(C)n2)s1,5,5,27*,0,5,5,9
Cc1cc(C)cc(NC(=O)N2CCC(c3nc4ccc(Cl)cc4[nH]3)CC2)c1,/,/,-7,-1,-6,/,/
COc1ccc(NC(=O)Nc2ccc3c(c2)N(C)C(=O)CS3)cc1Cl,-2,-1,27*,-3,10,1,-3
c1csc(-c2nnc(SCc3cccc4ccccc34)o2)c1,/,/,-2,0,-13,/,/
Cc1ccc(S(=O)(=O)N2OC(c3ccccc3)C[C@H]2CC=C(c2ccccc2)c2ccccc2)cc1 (some centres not stated),/,/,2,-1,-4,/,/
CC1CCc2onc(C(=O)NCc3ccco3)c2C1 (configuration not stated),7,1,21*,-4,3,5,3
COc1ccccc1C(=O)N1CCCC(c2nc(-c3cccs3)no2)C1 (configuration not stated),/,/,1,1,6,/,/
COc1ccc2[nH]cc(C(C)c3ccccc3O)c2c1 (configuration not stated),/,/,5,3,4,/,/
CC1=C(C)CS(=O)N(S(=O)(=O)c2ccccc2)C1 (configuration not stated),5,-11,-7,20,-4,-5,/
Cc1ccc(N=C(NO)c2nonc2N)cc1,-2,-1,41*,-2,-1,6,-1
Cc1cc(S(=O)(=O)NC(=O)[C@H]2O[C@@H](n3cnc4c(N)ncnc43)[C@H](O)[C@@H]2O)ccc1Br,-1,/,47*,2,10,/,51*
SMILES,TCR-CD3 inh,ATG4B inhibitor,SIAE inh,PRMT1 FP inh,mABHD4 FP,HTRA1 inh,SIAE confirm
O=C(NCc1ccccc1Cl)C1CCCN(c2ncccn2)C1 (configuration not stated),/,/,-3,0,0,/,/
COC(=O)C1CN(Cc2cn(Cc3ccc(C)cc3)nn2)CCS(=O)(=O)N1Cc1ccc(Cl)cc1 (configuration not stated),/,/,6,-2,-1,/,/
CC(=O)c1ccccc1NC(=O)COC(=O)CCCN1C(=O)c2cccc3cccc(c23)C1=O,6,-11,19*,0,0,-3,3
CC(=O)Nc1ccc(S(=O)(=O)NCc2ccc3[nH]c(C)cc3c2)cc1,1,-12,2,2,-19,8,/
COC(=O)[C@]12C[C@H](CC(=O)NCc3ccc(OC)c(OC)c3)C(=O)N(Cc3ccc4c(c3)OCO4)C1=C[C@H](COCc1ccccc1)O[C@@H]2C,-11,/,5,-1,-3,/,/
COc1ccc(/C=N/N2C(C)CCCC2C)cc1O (configuration not stated),-2,3,7,-3,0,10,/
CCS(=O)(=O)Nc1ccc2c(c1)C(=O)N(C)[C@@H]1CC[C@H](CC(=O)NCCCN3CCOCC3)O[C@H]1CO2,/,/,18*,-6,-4,/,19*
C=CCOc1ccc(CNn2cn[nH]c2=S)cc1OCC,4,12,47*,-2,5,2,-4
O=C1CC(SC(=Nc2ccccc2)Nc2ccccc2)C(=O)N1c1ccc(Cl)cc1 (configuration not stated),-7,-9,-7,-1,-5,-3,/
O=C(N/N=C/c1ccc(OCc2ccc(F)cc2)cc1)c1ccccc1,6,-6,-2,-1,1,-10,/
COCCN(Cc1ccc(C)cc1)C(=O)[C@H]1O[C@@H](n2cnc(C(N)=O)n2)[C@H](O)[C@@H]1O,-7,/,21*,4,-8,/,20*
CCOC(=O)COn1c(=O)c(-c2ccc(Br)cc2)[n+]([O-])c2ccccc21,-4,9,17*,-5,-5,3,-1
Cc1noc(C)c1C(C)C1=CCCCC1 (configuration not stated),/,/,4,-3,7,/,/
Cc1ccc(CNC(=O)[C@@H](Cc2ccccc2)NC(=O)[C@H]2O[C@@H](n3ccc(N)nc3=O)[C@H](O)[C@@H]2O)o1,-2,/,18*,0,-1,/,14
Cc1nc2c(o1)CCc1ccccc1C2O (configuration not stated),2,1,41*,-2,6,6,4
COC(=O)c1cn(-c2ccc(F)cc2)c(=O)c2ccccc12,0,8,18*,-2,3,-2,6
O=S(=O)(c1ccc(N2CCCCCC2)nc1)N1CCCC1,-2,-13,20*,-1,1,5,-1
COc1cc(NC(=O)c2ccccc2F)c(OC)cc1NC(=O)CN1CCOCC1,0,-2,17*,6,5,-6,3
Cc1ccn2c(NC3CCCC3)c(-c3ccncc3)nc2c1,2,0,18*,-3,-4,3,-1
Cc1ccc(/C=C2\C(=O)ON=C2c2ccccc2)o1,6,2,7,3,9,/,/
CCn1c2ccccc2c2cc(NC(=O)c3ccc(C)c([N+](=O)[O-])c3)ccc21,-1,-7,21*,-1,0,-2,-4
